Measurements as given in PMC3356170 (International Journal of Nanomedicine, 2012).

Legend:
[1] = Survival time and urine output of dosed rats; type: in vivo
[2] = Tissue distribution and elimination in mice; type: in vivo, ICR mice; conditions: after intravenous administration (table title)
How it was run: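 ICR mice (six per group) were used. Blood was drawn from the eye socket vein at each sampling time. After cervical dislocation, heart, liver, kidney, spleen and lung were excised, rinsed in saline, blotted and weighed. Bile was taken from the gall bladder by syringe. Tissues and fluids were homogenized and processed as for plasma. NCTD was quantified by LC-MS/MS.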

[3] = Pharmacokinetics of two formulations in rats; type: in vivo, Sprague-Dawley (SD) rats
How it was run: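 SD rats (N = 6 per group) received 5 mg/kg intravenously or orally, dissolved in 0.9% NaCl. Blood was taken at set time points and centrifuged (3500 rpm, 10 min). Plasma (180 μL) was mixed with cantharidin internal standard and methanol (800 μL) and spun at 10,000 rpm for 10 min. NCTD was measured by LC-MS/MS (C18, 35°C; MRM m/z 185.0→141.1) against matrix-matched calibration from 0.1025 to 10.25 μg/mL, using peak-area ratio to internal standard. Group means gave parameters.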

[4] = intravenous administration (5 mg/kg), N = 6, mean ± SD
[5] = oral administration (5 mg/kg), N = 6, mean ± SD

## O=C1OC(=O)[C@H]2[C@@H]1[C@@H]1CC[C@H]2O1 [NCTD, Norcantharidin]
[1]; NCTD group
  survival time of rats: about 24 hours
[1]; after dosing
  urine output compared with normal rats: one-third of normal
[2]; Bile
  Te (targeted efficiency): 2.33
[2]; Blood
  Te (targeted efficiency): 30.74
[2]; Heart
  Te (targeted efficiency): 14.99
[2]; Kidney
  Te (targeted efficiency): 11.72
[2]; Liver
  Te (targeted efficiency): 10.07
[2]; Lung
  Te (targeted efficiency): 22.72
[2]; Spleen
  Te (targeted efficiency): 7.44
[3]; [4]
  AUC0-t: 9790 ± 1260 ng·h/mL
  AUC0-∞: 10770 ± 2340 ng·h/mL
  CL: 0.12 ± 0.02 L/h
  MRT: 0.34 ± 0.10 h
  Vd: 0.82 ± 0.45 L/kg
  t1/2(α) distribution half-life: 0.26 ± 0.06 h
  t1/2(β): 2.63 ± 0.82 h
[3]; [5]
  AUC0-t: 3850 ± 660 ng·h/mL
  AUC0-∞: 3870 ± 690 ng·h/mL
  CL: 0.32 ± 0.05 L/h
  Cmax: 1210 ± 230 ng/mL
  MRT: 5.49 ± 4.58 h
  Tmax: 1.50 ± 0.44 h
  Vd: 9.48 ± 6.59 L/kg
  t1/2(a): 0.56 ± 0.43 h
  t1/2(α): 0.72 ± 0.68 h
  t1/2(β): 5.08 ± 4.79 h
[3]; oral versus intravenous administration, 5 mg/kg
  oral bioavailability: 39.3%
